This note sets out measurements from ChEMBL document CHEMBL2417369, “Synthesis and evaluation of heteroaryl substituted diazaspirocycles as scaffolds to probe the ATP-binding site of protein kinases” (Bioorg Med Chem, 2013).

Experiment [1] concerns the target T1, Serine/threonine-protein kinase Sgk3 (Homo sapiens) (UniProt Q96BR1).
T1 sequence (whole entry): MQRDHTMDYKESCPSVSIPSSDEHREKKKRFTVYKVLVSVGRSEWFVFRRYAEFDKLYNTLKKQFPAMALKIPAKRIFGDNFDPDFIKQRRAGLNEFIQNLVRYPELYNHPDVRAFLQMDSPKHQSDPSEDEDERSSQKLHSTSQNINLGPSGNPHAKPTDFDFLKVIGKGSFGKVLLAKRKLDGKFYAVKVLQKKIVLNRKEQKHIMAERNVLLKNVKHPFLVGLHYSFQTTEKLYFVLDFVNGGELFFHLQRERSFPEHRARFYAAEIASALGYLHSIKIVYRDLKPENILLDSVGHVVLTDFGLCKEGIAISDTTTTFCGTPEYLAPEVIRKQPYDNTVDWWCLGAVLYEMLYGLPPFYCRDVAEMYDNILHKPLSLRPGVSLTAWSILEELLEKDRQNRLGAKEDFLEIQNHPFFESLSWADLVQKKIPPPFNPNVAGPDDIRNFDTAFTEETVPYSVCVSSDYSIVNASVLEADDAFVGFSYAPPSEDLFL
Put plainly: Inhibition of SGK3 (unknown origin) at 30 uM by microfluidic mobility shift assay relative to control. In a few lines:
(§1)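 Single-point screen against a 24-kinase panel in a commercial microfluidic assay format. Compounds were tested at 30 µM, with ATP at approximately the Km,[ATP] of each enzyme. H-89 was included on each assay plate as an internal control.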

For experiment [2], the target named is T2, Protein kinase C epsilon type (Homo sapiens) (UniProt Q02156).
T2 sequence (whole entry): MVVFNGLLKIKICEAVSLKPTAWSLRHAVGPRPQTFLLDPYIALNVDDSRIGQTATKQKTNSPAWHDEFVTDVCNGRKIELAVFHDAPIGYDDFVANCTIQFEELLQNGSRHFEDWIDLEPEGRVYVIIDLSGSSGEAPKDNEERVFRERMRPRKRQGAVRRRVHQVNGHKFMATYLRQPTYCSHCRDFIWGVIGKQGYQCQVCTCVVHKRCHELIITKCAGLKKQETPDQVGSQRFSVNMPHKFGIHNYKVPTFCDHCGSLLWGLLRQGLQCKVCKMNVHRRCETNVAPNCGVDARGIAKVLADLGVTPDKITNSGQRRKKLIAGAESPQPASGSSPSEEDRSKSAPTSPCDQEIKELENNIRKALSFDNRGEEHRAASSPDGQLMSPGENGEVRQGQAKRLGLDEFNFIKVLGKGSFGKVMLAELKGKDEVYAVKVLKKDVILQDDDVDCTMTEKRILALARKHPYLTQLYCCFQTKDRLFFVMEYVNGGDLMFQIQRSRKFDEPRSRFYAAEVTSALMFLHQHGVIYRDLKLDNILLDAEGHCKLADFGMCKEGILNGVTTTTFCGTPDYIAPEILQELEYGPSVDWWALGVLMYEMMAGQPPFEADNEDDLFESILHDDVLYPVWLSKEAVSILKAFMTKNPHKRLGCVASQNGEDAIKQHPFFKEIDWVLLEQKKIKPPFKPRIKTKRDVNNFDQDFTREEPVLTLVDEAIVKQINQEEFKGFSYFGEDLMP
As to the kind of experiment: Inhibition of PKCepsilon (unknown origin) at 30 uM by microfluidic mobility shift assay relative to control. In a few lines: as §1

The target in experiment [3] is T3, Serine/threonine-protein kinase BRSK2 (Homo sapiens) (UniProt Q8IWQ3).
T3 sequence (whole entry): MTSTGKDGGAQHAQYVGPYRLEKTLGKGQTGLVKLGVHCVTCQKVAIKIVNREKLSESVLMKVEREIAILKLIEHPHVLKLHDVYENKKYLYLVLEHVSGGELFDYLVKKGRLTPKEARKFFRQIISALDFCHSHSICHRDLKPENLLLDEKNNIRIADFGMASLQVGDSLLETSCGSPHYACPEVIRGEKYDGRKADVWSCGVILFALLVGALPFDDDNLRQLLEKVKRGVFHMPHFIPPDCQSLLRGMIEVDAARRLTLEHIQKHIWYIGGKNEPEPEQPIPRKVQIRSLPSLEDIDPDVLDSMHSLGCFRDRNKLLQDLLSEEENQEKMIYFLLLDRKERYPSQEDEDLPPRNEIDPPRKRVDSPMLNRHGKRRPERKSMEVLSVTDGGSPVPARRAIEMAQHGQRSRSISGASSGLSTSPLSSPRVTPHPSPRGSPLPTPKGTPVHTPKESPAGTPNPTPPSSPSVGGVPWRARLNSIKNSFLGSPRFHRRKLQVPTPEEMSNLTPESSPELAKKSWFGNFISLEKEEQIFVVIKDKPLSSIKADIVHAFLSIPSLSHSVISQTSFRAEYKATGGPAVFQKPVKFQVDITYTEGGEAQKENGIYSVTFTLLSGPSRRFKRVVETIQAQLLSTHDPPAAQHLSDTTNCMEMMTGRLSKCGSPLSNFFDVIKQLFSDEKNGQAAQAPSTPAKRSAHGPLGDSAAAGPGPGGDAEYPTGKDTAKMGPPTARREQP
As to the kind of experiment: Inhibition of BRSK2 (unknown origin) at 30 uM by microfluidic mobility shift assay relative to control. In a few lines: (§2)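 Single-point screen at 30 µM test compound across a 24-kinase panel in a microfluidic assay format. ATP was set near each enzyme's Km,[ATP]. […] The pan-AGC inhibitor H-89 served as an internal control on every assay plate.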

The target in experiment [4] is Protein kinase C beta type (Homo sapiens) (UniProt P05771). Put plainly: Inhibition of PKCbeta-1 (unknown origin) at 30 uM by microfluidic mobility shift assay relative to control. In a few lines: as §2
For experiment [5], the target named is Protein kinase C delta type (Homo sapiens) (UniProt Q05655). Put plainly: Inhibition of PKCdelta (unknown origin) at 30 uM by microfluidic mobility shift assay relative to control. A digest of the protocol: as §2
For experiment [6], the target named is Fibroblast growth factor receptor 3 (Homo sapiens) (UniProt P22607). Put plainly: Inhibition of FGFR3 (unknown origin) at 30 uM by microfluidic mobility shift assay relative to control. A digest of the protocol: as §2
In experiment [7] the target is Serine/threonine-protein kinase PAK 2 (Homo sapiens) (UniProt Q13177). As to the kind of experiment: Inhibition of PAK2 (unknown origin) at 30 uM by microfluidic mobility shift assay relative to control. A digest of the protocol:
as §2

Experiment [8] concerns the target Mitogen-activated protein kinase 11 (Homo sapiens) (UniProt Q15759). Put plainly: Inhibition of p38beta-2 (unknown origin) at 30 uM by microfluidic mobility shift assay relative to control. In a few lines:
as §1

Chain of Mitogen-activated protein kinase 11 (Homo sapiens) (Q15759 whole entry): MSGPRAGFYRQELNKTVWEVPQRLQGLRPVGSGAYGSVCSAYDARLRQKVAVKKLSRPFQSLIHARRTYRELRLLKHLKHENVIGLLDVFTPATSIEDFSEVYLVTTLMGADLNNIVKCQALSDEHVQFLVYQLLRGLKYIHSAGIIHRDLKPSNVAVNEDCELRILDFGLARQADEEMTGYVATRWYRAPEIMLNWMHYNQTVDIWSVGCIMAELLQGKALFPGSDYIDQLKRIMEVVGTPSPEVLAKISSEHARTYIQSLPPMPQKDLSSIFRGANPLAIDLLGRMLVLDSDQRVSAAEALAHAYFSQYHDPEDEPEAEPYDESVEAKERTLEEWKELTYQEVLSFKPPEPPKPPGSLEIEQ
Chain of Protein kinase C delta type (Homo sapiens) (Q05655 whole entry, looked up): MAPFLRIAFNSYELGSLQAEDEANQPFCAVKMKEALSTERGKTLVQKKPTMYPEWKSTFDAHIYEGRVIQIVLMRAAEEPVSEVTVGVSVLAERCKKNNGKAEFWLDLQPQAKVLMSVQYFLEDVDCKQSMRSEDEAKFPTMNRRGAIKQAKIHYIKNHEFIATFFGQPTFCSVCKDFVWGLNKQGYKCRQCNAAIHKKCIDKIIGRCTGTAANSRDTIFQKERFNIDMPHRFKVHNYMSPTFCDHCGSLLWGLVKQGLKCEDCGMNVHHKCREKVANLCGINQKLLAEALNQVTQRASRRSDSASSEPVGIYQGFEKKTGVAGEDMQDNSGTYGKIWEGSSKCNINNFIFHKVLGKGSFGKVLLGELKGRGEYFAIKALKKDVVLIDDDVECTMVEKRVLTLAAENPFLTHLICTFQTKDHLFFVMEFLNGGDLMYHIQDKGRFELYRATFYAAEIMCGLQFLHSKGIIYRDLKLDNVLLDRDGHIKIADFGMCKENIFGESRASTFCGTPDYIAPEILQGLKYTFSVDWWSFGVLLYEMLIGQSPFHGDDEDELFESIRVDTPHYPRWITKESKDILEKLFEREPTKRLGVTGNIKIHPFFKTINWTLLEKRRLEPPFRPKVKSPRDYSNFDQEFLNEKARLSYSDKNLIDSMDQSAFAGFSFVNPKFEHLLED
Chain of Protein kinase C beta type (Homo sapiens) (P05771 2-671 limits assumed): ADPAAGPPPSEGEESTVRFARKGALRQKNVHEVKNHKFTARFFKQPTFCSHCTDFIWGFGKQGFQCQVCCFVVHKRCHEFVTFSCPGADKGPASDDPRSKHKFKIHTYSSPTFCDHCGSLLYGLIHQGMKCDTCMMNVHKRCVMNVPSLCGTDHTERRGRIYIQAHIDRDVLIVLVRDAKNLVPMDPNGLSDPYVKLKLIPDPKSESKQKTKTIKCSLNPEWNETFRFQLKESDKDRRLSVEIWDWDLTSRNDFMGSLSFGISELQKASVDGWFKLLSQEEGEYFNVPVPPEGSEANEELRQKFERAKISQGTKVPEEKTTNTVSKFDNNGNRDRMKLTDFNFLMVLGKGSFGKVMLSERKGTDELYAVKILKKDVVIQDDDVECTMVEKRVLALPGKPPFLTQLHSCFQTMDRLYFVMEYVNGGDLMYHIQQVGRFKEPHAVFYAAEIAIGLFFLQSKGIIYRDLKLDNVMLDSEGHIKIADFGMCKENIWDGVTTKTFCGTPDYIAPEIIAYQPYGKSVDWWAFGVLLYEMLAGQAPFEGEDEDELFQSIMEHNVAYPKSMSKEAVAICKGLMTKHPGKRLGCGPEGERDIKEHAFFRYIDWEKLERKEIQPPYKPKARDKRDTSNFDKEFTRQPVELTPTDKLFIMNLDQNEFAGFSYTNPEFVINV
Chain of Fibroblast growth factor receptor 3 (Homo sapiens) (P22607 23-806 limits assumed): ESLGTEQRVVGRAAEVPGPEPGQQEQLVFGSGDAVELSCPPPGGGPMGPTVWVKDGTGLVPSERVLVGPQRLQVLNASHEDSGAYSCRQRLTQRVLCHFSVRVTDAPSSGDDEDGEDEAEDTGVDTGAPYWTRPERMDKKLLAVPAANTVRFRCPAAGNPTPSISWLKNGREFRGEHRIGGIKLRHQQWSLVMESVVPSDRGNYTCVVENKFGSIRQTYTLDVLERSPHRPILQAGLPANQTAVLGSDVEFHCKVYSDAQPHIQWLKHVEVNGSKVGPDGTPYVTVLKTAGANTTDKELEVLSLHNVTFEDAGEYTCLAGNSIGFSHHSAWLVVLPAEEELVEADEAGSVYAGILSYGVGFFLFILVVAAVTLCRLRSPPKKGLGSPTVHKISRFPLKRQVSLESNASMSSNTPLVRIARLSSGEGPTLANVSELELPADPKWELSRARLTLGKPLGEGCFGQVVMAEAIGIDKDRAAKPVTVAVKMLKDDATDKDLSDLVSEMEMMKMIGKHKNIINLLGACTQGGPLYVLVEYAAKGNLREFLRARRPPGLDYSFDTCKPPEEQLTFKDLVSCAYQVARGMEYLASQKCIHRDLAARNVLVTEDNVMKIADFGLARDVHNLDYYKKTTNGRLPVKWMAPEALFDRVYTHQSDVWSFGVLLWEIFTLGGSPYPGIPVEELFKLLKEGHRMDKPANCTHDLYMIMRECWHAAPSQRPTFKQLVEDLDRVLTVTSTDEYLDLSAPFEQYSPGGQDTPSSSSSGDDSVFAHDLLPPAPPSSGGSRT
Chain of Serine/threonine-protein kinase PAK 2 (Homo sapiens) (Q13177 whole entry): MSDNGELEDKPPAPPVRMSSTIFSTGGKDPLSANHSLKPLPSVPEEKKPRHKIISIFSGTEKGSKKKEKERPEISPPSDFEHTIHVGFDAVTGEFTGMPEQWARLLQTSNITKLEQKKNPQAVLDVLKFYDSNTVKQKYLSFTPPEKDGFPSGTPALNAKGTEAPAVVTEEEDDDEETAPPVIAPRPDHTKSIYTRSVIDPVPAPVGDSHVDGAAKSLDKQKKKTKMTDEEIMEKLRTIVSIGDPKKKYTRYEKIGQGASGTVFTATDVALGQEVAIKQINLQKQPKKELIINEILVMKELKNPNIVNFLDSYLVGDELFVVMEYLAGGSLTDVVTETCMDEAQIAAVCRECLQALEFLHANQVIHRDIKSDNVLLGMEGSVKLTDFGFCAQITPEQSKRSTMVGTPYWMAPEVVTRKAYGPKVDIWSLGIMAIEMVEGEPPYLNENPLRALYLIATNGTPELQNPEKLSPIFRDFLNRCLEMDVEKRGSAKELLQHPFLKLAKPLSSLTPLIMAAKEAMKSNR

On to `c1ccc(C2CCNC3(CCN(c4ncnc5[nH]cnc45)CC3)C2)cc1` (racemic), for which the inhibition in experiment [1] was found to be 95%; in experiment [2], 66%; in experiment [3], 16%; in experiment [4], 65%; in experiment [5] it was 79%; in experiment [6] it was 7%. The inhibition in experiment [7] worked out at 20%; in experiment [8] it was 4%.
With `c1ccc(CC2CCC3(CCN(c4ncnc5[nH]cnc45)CC3)NC2)cc1` (racemic), the inhibition was found to be 27% in experiment [1]; 24% in experiment [2]; 1% in experiment [3]; 38% in experiment [4]; 27% in experiment [5]; 10% in experiment [6]. The inhibition in experiment [7] turned out to be 13%; in experiment [8] it was 3%.
Regarding `c1ccc(CC2CCNC3(CCN(c4ncnc5[nH]cnc45)CC3)C2)cc1` (racemic), the inhibition amounted to 94% in experiment [1]; 64% in experiment [2]; 0% in experiment [3]; 76% in experiment [4]; 75% in experiment [5]; 7% in experiment [6]. Moreover, the inhibition was determined as 19% in experiment [7] and 8% in experiment [8].

One may read the inhibition as the change of the read-out against control, counted positive when it falls.
